Laboratory results as given in ChEMBL document CHEMBL4385642, “Optimization and biological evaluation of nicotinamide derivatives as Aurora kinase inhibitors” (Bioorg Med Chem, 2019).
The source made the active and inactive calls. No cut-off for these calls is given here.

Columns and labels:
[1] = target: Aurora kinase B (Homo sapiens) (UniProt Q96GD4); assay: Inhibition of Aurora B (unknown origin) at 0.2 uM pre-incubated for 10 mins before FAM-labeled peptide substrate addition by mobility shift assay relative to control
SW-620 [2] = assay: Cytotoxicity in human SW620 cells assessed as reduction in cell viability incubated for 72 hrs by MTT assay; format: functional, cell-based; settings: SW-620, 72 h
Outline: (§1)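 Cells in DMEM or RPMI 1640 with 10% FBS and 1% penicillin/streptomycin were seeded at 6 × 10^3/well and grown 24 h at 37 °C, 5% CO2. They were exposed 72 h to graded compound concentrations (DMSO under 0.1%). MTT (5 mg/mL, 10 µL) was added for 4 h at 37 °C and formazan dissolved in DMSO. A492 was read against a 630 nm reference, and IC50 came from concentration–response curves.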

[3] = target: T1, Aurora kinase A (Homo sapiens) (UniProt O14965); assay: Inhibition of Aurora A (unknown origin) at 0.2 uM pre-incubated for 10 mins before FAM-labeled peptide substrate addition by mobility shift assay relative to control
T1 sequence (whole entry): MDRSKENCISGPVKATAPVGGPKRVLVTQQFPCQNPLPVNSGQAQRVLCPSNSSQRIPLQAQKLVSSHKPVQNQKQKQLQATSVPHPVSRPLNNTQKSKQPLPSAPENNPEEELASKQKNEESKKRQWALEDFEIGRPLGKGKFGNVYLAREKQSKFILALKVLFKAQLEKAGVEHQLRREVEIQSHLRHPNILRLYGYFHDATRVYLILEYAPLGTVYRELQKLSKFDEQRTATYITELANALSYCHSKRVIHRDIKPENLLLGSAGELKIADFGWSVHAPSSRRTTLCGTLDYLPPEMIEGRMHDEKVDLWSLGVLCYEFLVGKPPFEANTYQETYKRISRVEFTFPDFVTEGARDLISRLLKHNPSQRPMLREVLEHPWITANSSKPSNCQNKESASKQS

HeLa = assay: Cytotoxicity in human HeLa cells assessed as reduction in cell viability incubated for 72 hrs by MTT assay; format: functional, cell-based
Outline: as §1

NCI-H1975 = assay: Cytotoxicity in human NCI-H1975 cells assessed as reduction in cell viability incubated for 72 hrs by MTT assay; format: functional, cell-based; settings: NCI-H1975, 72 h
Outline: as §1

SW-620 [4] = assay: Antiproliferative activity against human SW620 cells assessed as effect on cell confluence level at 0.12 to 3.33 ug/ml incubated up to 84 hrs and measured every 1 hr by IncuCyte live-cell imaging assay; format: functional, cell-based
Outline: (§2)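 SW620 cells seeded at 5 × 10^3/well and grown 24 h at 37 °C, 5% CO2 inside the IncuCyte. Compounds were then added at 0.12–10.0 µg/mL, with 0.1% DMSO as vehicle control. Phase-contrast images were taken with a 10× objective every 1 h for 84 h. Confluence was scored from the images, in triplicate.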

SW-620 [5] = assay: Antiproliferative activity against human SW620 cells assessed as effect on cell confluence level at 0.12 to 3.33 ug/ml incubated up to 84 hrs and measured every 1 hr by phase contrast microscopy; format: functional, cell-based
Outline: as §2

SW-620 [6] = assay: Antiproliferative activity against human SW620 cells assessed as cell confluence level at 10 ug/ml incubated up to 84 hrs and measured every 1 hr by phase contrast microscopy (reference value: 86.5%); format: functional
Outline: as §2

HT-29 = assay: Cytotoxicity in human HT-29 cells assessed as reduction in cell viability incubated for 72 hrs by MTT assay; format: functional, cell-based; settings: HT-29, 72 h
Outline: as §1

SW-620 [7] = assay: Induction of apoptosis in human SW620 cells at 3.33 ug/ml incubated for 36 hrs by IncuCyte live-cell imaging assay; format: functional, cell-based
Outline: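 Apoptosis kinetics by IncuCyte imaging: SW620 cells at 5 × 10^3/well were pre-grown 24 h at 37 °C, 5% CO2, then given compound (0.12–10.0 µg/mL) or 0.1% DMSO. Green-fluorescent apoptotic cells were counted on images taken with a 10× objective every 1 h over 48 h, in triplicate.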

SW-620 [8] = assay: Antiproliferative activity against human SW620 cells assessed as cell confluence level at 10 ug/ml incubated up to 84 hrs and measured every 1 hr by IncuCyte live-cell imaging assay (reference value: 86.5%); format: functional
Outline: as §2

SW-620 [9] = assay: Cytotoxicity against human SW620 cells assessed as increase in dead cell number at 10 ug/ml incubated for 36 hrs by IncuCyte live-cell imaging assay; format: functional, cell-based
Outline: (§3)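 Live-cell kinetic imaging of SW620 cells (5 × 10^3/well, 24 h pre-culture at 37 °C, 5% CO2) exposed to 0.12–10.0 µg/mL compound or 0.1% DMSO. Red-fluorescent cells were counted as dead cells, imaged with a 10× objective hourly for 84 h, in triplicate.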

SW-620 [10] = assay: Cytotoxicity against human SW620 cells assessed as increase in dead cell number at 10 ug/ml incubated for 5 hrs by IncuCyte live-cell imaging assay; format: functional, cell-based
Outline: as §3

Chain of Aurora kinase B (Homo sapiens) (Q96GD4 whole entry): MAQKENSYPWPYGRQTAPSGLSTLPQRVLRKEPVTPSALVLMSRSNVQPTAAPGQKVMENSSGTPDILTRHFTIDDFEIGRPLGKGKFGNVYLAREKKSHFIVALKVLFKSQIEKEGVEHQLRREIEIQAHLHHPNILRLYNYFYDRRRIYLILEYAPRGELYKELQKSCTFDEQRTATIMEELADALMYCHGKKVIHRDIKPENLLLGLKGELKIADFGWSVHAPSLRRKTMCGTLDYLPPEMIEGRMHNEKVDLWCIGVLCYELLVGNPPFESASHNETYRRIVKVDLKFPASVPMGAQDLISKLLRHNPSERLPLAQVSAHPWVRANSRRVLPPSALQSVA

Row | Structure (SMILES) | inhibition [1] | IC50 (SW-620 [2]) | inhibition [3] | other results
1 | COc1cc2nccc(Oc3ccc(NC(=O)c4cnc(Cl)cc4Nc4cccc(F)c4)cc3)c2cc1OC | 49.6% | 5.1 µM | 48.6% | –
2 | COc1cc2nccc(Oc3ccc(NC(=O)c4cnc(Cl)cc4Nc4ccccc4F)cc3)c2cc1OC | 50.1% | 8.1 µM | 51.5% | –
3 | COc1cc2nccc(Oc3ccc(NC(=O)c4cnc(Cl)cc4Nc4ccc(F)c(Br)c4)cc3)c2cc1OC | 30.1% | 1.33 µM | 81.3% | IC50 (HeLa): > 20 µM; IC50 (NCI-H1975): 3.54 µM; Activity (SW-620 [4]): inactive; Activity (SW-620 [5]): inactive; Activity (SW-620 [6]): 42.6%; IC50 (HT-29): > 20 µM; Activity (SW-620 [7]): inactive; Activity (SW-620 [8]): 42.6%
4 | COc1cc2nccc(Oc3ccc(NC(=O)c4cnc(Cl)cc4Nc4ccccc4Br)cc3)c2cc1OC | 56.1% | 6.9 µM | 78.2% | IC50 (HeLa): > 20 µM; IC50 (NCI-H1975): 8 µM; IC50 (HT-29): > 20 µM
5 | COc1cc2nccc(Oc3ccc(NC(=O)c4cnc(Cl)cc4Nc4cccc5ccccc45)cc3)c2cc1OC | 46.3% | – | 59.9% | –
6 | COc1cc2nccc(Oc3ccc(NC(=O)c4cnc(Cl)cc4Nc4ccccc4)cc3)c2cc1OC | 52.1% | 1.92 µM | 48.2% | –
7 | COc1cc2nccc(Oc3ccc(NC(=O)c4cnc(Cl)cc4Nc4ccc(F)c(Br)c4)cc3F)c2cc1OC | 30.5% | 0.61 µM | 82.9% | Activity (SW-620 [9]): Active; IC50 (HeLa): > 20 µM; IC50 (NCI-H1975): 1.06 µM; Activity (SW-620 [4]): inactive; Activity (SW-620 [5]): inactive; Activity (SW-620 [6]): inactive; IC50 (HT-29): > 20 µM; Activity (SW-620 [7]): inactive; Activity (SW-620 [8]): inactive; Activity (SW-620 [10]): Active
8 | COc1cc2nccc(Oc3ccc(NC(=O)c4cnc(Cl)cc4Nc4ccc(Br)cc4F)cc3)c2cc1OC | 31.6% | 2.45 µM | 70% | IC50 (HeLa): > 20 µM; IC50 (HT-29): > 20 µM
9 | COc1cc2nccc(Oc3ccc(NC(=O)c4cnc(Cl)cc4Nc4ccccc4Cl)cc3)c2cc1OC | 57.1% | 3.6 µM | 68.3% | –
10 | COc1cc2nccc(Oc3ccc(NC(=O)c4cnc(Cl)cc4Nc4ccc(F)cc4)cc3)c2cc1OC | 51.6% | 6.82 µM | 47.1% | –
11 | COc1cc2nccc(Oc3ccc(NC(=O)c4c(Nc5ccc(F)c(Br)c5)cc(C)nc4Cl)cc3F)c2cc1OC | 17.7% | – | 0.6% | –
12 | COc1cc2nccc(Oc3ccc(NC(=O)c4cnc(Cl)cc4Nc4cccc(Cl)c4)cc3)c2cc1OC | 31.9% | 4.33 µM | 55.1% | –
13 | COc1cc2nccc(Oc3ccc(NC(=O)C4(C(=O)Nc5ccc(F)cc5)CC4)cc3)c2cc1OC [CABOZANTINIB] | 38.3% | 3.37 µM | – | IC50 (HeLa): > 20 µM; IC50 (NCI-H1975): 6.67 µM; Activity (SW-620 [4]): inactive; Activity (SW-620 [5]): inactive; Activity (SW-620 [6]): 40.9%; IC50 (HT-29): 9.6 µM; Activity (SW-620 [8]): 40.9%
14 | COc1cc2nccc(Oc3ccc(NC(=O)c4cn(C)c(=O)cc4Nc4ccccc4)cc3)c2cc1OC | 31.1% | 4.43 µM | 40.9% | –
15 | COc1cc2nccc(Oc3ccc(NC(=O)c4cnc(Cl)cc4Nc4ccc(Cl)cc4)cc3)c2cc1OC | 38.5% | 2.38 µM | 51.9% | –
16 | COc1cc2nccc(Oc3ccc(NC(=O)c4c[nH]c(=O)cc4Nc4ccccc4)cc3)c2cc1OC | 38.7% | 18.9 µM | 29.9% | –
17 | COc1cc2nccc(Oc3ccc(NC(=O)c4cccnc4Nc4ccc(F)c(Br)c4)cc3F)c2cc1OC | 40.7% | 1.86 µM | 48.4% | –
18 | COc1cc2nccc(Oc3ccc(NC(=O)c4cnc5ccc(Br)cc5c4Nc4ccc(F)c(Br)c4)cc3F)c2cc1OC | 13.7% | – | 6.6% | –
